Assays:
Lung [1] = experiment: Biodistribution in Sprague-Dawley rat lung at 20 to 120 uCi, iv after 30 mins by gamma counting analysis; assay type: ADME, organism-based; settings: in vivo, 0.5 h
Outline: (§1)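 Sprague-Dawley rats (280–330 g), 2 male and 2 female per time point (5, 30, 60, 120 min), under light isoflurane, received a tail-vein bolus of 20–120 μCi tracer in 0.05–0.10 mL isotonic 60 mM sodium phosphate, pH 5.4. Tissues were weighed and gamma-counted. Decay-corrected dpm/g was normalized to injected dpm per kg body weight (%ID·kg/g).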

Ovary = experiment: Biodistribution in Sprague-Dawley rat ovary at 20 to 120 uCi, iv after 60 mins by gamma counting analysis; assay type: ADME, organism-based, Female gonad; settings: in vivo, 1 h
Outline: as §1, with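 “g)” for “g), 2 male and 2 female per time point (5, 30, 60, 120 min),”, “isoflurane” for “isoflurane,”, “Sampling was at 5, 30, 60 or 120 min. […]” for “Tissues”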

Adrenal [2] = experiment: Biodistribution in Sprague-Dawley rat adrenal at 20 to 120 uCi, iv after 5 mins by gamma counting analysis; assay type: ADME, organism-based, Adrenal tissue; settings: in vivo; outline: as §1
Rattus norvegicus [3] = experiment: Biodistribution in Sprague-Dawley rat stomach at 20 to 120 uCi, iv after 120 mins by gamma counting analysis; assay type: ADME, organism-based; settings: in vivo, 2 h
Outline: (§2)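 Male and female rats (2 per sex per time point, 280–330 g) under light isoflurane given tail-vein bolus of 20–120 μCi tracer in 0.05–0.10 mL isotonic 60 mM sodium phosphate, pH 5.4. Tissues sampled at 5, 30, 60 or 120 min, weighed and gamma-counted. Decay-corrected dpm per gram normalised to injected dpm and body weight, given as %ID·kg/g.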

Rattus norvegicus [4] = experiment: Biodistribution in Sprague-Dawley rat eyeballs at 20 to 120 uCi, iv after 5 mins by gamma counting analysis; assay type: ADME, organism-based, Eyeball of camera-type eye; settings: in vivo; outline: as §1
Brain = experiment: Biodistribution in Sprague-Dawley rat brain at 20 to 120 uCi, iv after 120 mins by gamma counting analysis; assay type: ADME, organism-based; settings: in vivo, 2 h; outline: as §1
[5] = Drug uptake in rhesus macaque monkey myocardium at 0.1 mCi after 10 to 30 mins by gamma counting analysis; assay type: ADME, Macaca mulatta; settings: in vivo
Kidney = experiment: Biodistribution in Sprague-Dawley rat kidney at 20 to 120 uCi, iv after 30 mins by gamma counting analysis; assay type: ADME, organism-based; settings: in vivo, 0.5 h; outline: as §1
Spleen [6] = experiment: Biodistribution in Sprague-Dawley rat spleen at 20 to 120 uCi, iv after 120 mins by gamma counting analysis; assay type: ADME, organism-based; settings: in vivo, 2 h; outline: as §1
[7] = Half life in Sprague-Dawley rat heart sympathetic neurons at 2 uCi/mL administered as infusion by gamma counting analysis; assay type: ADME, tissue-based; settings: sympathetic neuron
Outline: (§3)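 Isolated working rat hearts perfused with 54 μM corticosterone in all perfusates to block uptake-2. Tracer infused at <10 nM total mass for 10 min to measure neuronal uptake rate (mL/min/g wet), then switched to normal perfusate to follow clearance over 2 h.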

Lung [8] = experiment: Biodistribution in Sprague-Dawley rat lung at 20 to 120 uCi, iv after 60 mins by gamma counting analysis; assay type: ADME, organism-based; settings: in vivo, 1 h; outline: as §1
Plasma [9] = experiment: Metabolic stability in rhesus macaque monkey plasma assessed as retention time of [18F]-2-fluoro-5-(2-guanidinoethyl)phenyl hydrogen sulfate at 5 to 6 mCi, iv by RP-HPLC analysis; assay type: ADME, organism-based, Macaca mulatta; settings: in vivo
Outline: (§4)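 Six venous samples (1.5–2.0 mL; typically 1, 2, 4, 10, 30, 60 min) drawn during the monkey PET scan into heparin and centrifuged 1 min at 12000 × g. Plasma deproteinised with HClO₄ (final 0.4 N), spun, neutralised with KOH to pH 7.0–7.5 and filtered twice (0.22 μm). Analysed by reverse-phase HPLC (10% EtOH in 60 mM NaH₂PO₄, pH 5.4, 1.0 mL/min) with NaI(Tl) radiodetection. Decay-corrected intact fraction per sample; T1/2 is the time at which 50% of plasma activity is metabolite.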

Pancreas [10] = experiment: Biodistribution in Sprague-Dawley rat pancreas at 20 to 120 uCi, iv after 5 mins by gamma counting analysis; assay type: ADME, organism-based; settings: in vivo; outline: as §1
Muscle tissue [11] = experiment: Biodistribution in Sprague-Dawley rat muscle at 20 to 120 uCi, iv after 120 mins by gamma counting analysis; assay type: ADME, organism-based; settings: in vivo, 2 h; outline: as §1
Heart = experiment: Biodistribution in Sprague-Dawley rat heart at 20 to 120 uCi, iv after 5 mins by gamma counting analysis; assay type: ADME, organism-based; settings: in vivo; outline: as §1
Bone = experiment: Biodistribution in Sprague-Dawley rat bone at 20 to 120 uCi, iv after 5 mins by gamma counting analysis; assay type: ADME, organism-based, Bone element; settings: in vivo; outline: as §1
Rattus norvegicus [12] = experiment: Biodistribution in Sprague-Dawley rat eyeballs at 20 to 120 uCi, iv after 60 mins by gamma counting analysis; assay type: ADME, organism-based, Eyeball of camera-type eye; settings: in vivo, 1 h; outline: as §1
Rattus norvegicus [13] = experiment: Biodistribution in Sprague-Dawley rat stomach at 20 to 120 uCi, iv after 30 mins by gamma counting analysis; assay type: ADME, organism-based; settings: in vivo, 0.5 h; outline: as §2
[14] = Drug uptake in rhesus macaque monkey myocardium at 0.1 mCi by Patlak plot analysis; assay type: ADME, tissue-based, Macaca mulatta; settings: in vivo
Outline: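 Same monkey for all studies. Desipramine (0.010, 0.0316, 0.10 or 1.0 mg/kg; n = 1 each) in 2.0 mL saline infused i.v. over 20 min, with tracer injected 10 min after the infusion ended; 4 control studies. ROIs on myocardium and basal LV blood pool drawn on summed final four frames. Cp(t) derived from Cwb(t) × intact fraction × Cp/Cwb. Ki from compartmental modelling and Kp as Patlak slope, fitted against DMI dose to a variable-slope sigmoidal model.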

Spleen [15] = experiment: Biodistribution in Sprague-Dawley rat spleen at 20 to 120 uCi, iv after 30 mins by gamma counting analysis; assay type: ADME, organism-based; settings: in vivo, 0.5 h; outline: as §1
[16] = Half life in rhesus macaque monkey plasma at 5 to 6 mCi, iv by RP-HPLC analysis; assay type: ADME, organism-based, Macaca mulatta; outline: as §4
Adrenal [17] = experiment: Biodistribution in Sprague-Dawley rat adrenal at 20 to 120 uCi, iv after 120 mins by gamma counting analysis; assay type: ADME, organism-based, Adrenal tissue; settings: in vivo, 2 h; outline: as §1
Spleen [18] = experiment: Biodistribution in Sprague-Dawley rat spleen at 20 to 120 uCi, iv after 60 mins by gamma counting analysis; assay type: ADME, organism-based; settings: in vivo, 1 h; outline: as §2
Muscle tissue [19] = experiment: Biodistribution in Sprague-Dawley rat muscle at 20 to 120 uCi, iv after 60 mins by gamma counting analysis; assay type: ADME, organism-based; settings: in vivo, 1 h; outline: as §1
[20] = Drug uptake in Sprague-Dawley rat heart sympathetic neurons measured per gram wet mass of heart at 2 uCi/mL administered as infusion for 10 mins measured after 120 mins by gamma counting analysis; assay type: ADME, tissue-based; settings: sympathetic neuron, 2 h; outline: as §3
Plasma [21] = experiment: Metabolic stability in rhesus macaque monkey plasma assessed as retention time at 5 to 6 mCi, iv by RP-HPLC analysis; assay type: ADME, organism-based, Macaca mulatta; settings: in vivo; outline: as §4
Pancreas [22] = experiment: Biodistribution in Sprague-Dawley rat pancreas at 20 to 120 uCi, iv after 120 mins by gamma counting analysis; assay type: ADME, organism-based; settings: in vivo, 2 h; outline: as §1
Rattus norvegicus [23] = experiment: Biodistribution in Sprague-Dawley rat eyeballs at 20 to 120 uCi, iv after 30 mins by gamma counting analysis; assay type: ADME, organism-based, Eyeball of camera-type eye; settings: in vivo, 0.5 h; outline: as §1
[24] = Drug uptake in rhesus macaque monkey liver at 5 to 6 mCi, iv after 90 mins by PET analysis; assay type: ADME, organism-based, Macaca mulatta; settings: in vivo, 1.5 h
[25] = Drug uptake in rhesus macaque monkey left ventricle at 5 to 6 mCi, iv after 90 mins by PET analysis; assay type: ADME, organism-based, Macaca mulatta, Heart left ventricle; settings: in vivo, 1.5 h
Rattus norvegicus [26] = experiment: Biodistribution in Sprague-Dawley rat stomach at 20 to 120 uCi, iv after 5 mins by gamma counting analysis; assay type: ADME, organism-based; settings: in vivo; outline: as §2
Pancreas [27] = experiment: Biodistribution in Sprague-Dawley rat pancreas at 20 to 120 uCi, iv after 30 mins by gamma counting analysis; assay type: ADME, organism-based; settings: in vivo, 0.5 h; outline: as §1

N=C(N)NCCc1ccc([18F])c(O)c1
Drug uptake (Lung [1]): 0.136 %IDKg/g | Drug uptake (Ovary): 0.142 %IDKg/g | Drug uptake (Adrenal [2]): 0.203 %IDKg/g | Drug uptake (Rattus norvegicus [3]): 0.089 %IDKg/g | Drug uptake (Rattus norvegicus [4]): 0.039 %IDKg/g | Drug uptake (Brain): 0.001 %IDKg/g | SUV [5]: 1.2 | Drug uptake (Kidney): 0.183 %IDKg/g | Drug uptake (Spleen [6]): 0.235 %IDKg/g | t1/2 [7]: > 1440 min | Drug uptake (Lung [8]): 0.091 %IDKg/g | Retention_time (Plasma [9]): 8.2 min | Drug uptake (Pancreas [10]): 0.137 %IDKg/g | Drug uptake (Muscle tissue [11]): 0.015 % ID/g | Drug uptake (Heart): 0.746 %IDKg/g | Drug uptake (Bone): 0.06 %ID·kg/g | Drug uptake (Rattus norvegicus [12]): 0.041 %IDKg/g | Drug uptake (Rattus norvegicus [13]): 0.11 %IDKg/g | Kp [14]: 0.302 mL/min/g | Drug uptake (Spleen [15]): 0.262 %IDKg/g | half-life [16]: 2.5 min | Drug uptake (Adrenal [17]): 0.133 %IDKg/g | Drug uptake (Spleen [18]): 0.253 %IDKg/g | Drug uptake (Muscle tissue [19]): 0.016 % ID/g | Kup [20]: 0.77 mL/min | Retention_time (Plasma [21]): 11.4 min | Drug uptake (Pancreas [22]): 0.121 %IDKg/g | Drug uptake (Rattus norvegicus [23]): 0.04 %IDKg/g | Drug uptake [24]: Not Active | Drug uptake [25]: Active | Drug uptake (Rattus norvegicus [26]): 0.116 %IDKg/g | Drug uptake (Pancreas [27]): 0.145 %IDKg/g

Source: ChEMBL document CHEMBL2424590, “4-[18F]Fluoro-m-hydroxyphenethylguanidine: a radiopharmaceutical for quantifying regional cardiac sympathetic nerve density with positron emission tomography” (J Med Chem, 2013)
